Laboratory results taken from ChEMBL document CHEMBL4715693, “Synthesis and antiviral properties of novel indole-based thiosemicarbazides and 4-thiazolidinones” (Bioorg Med Chem, 2016).
Converted amounts (≈) assume the structure as drawn.

Test system: Influenza B virus
Experiment: Antiviral activity against influenza B virus infected in dog MDCK cells assessed as reduction in virus-induced cytopathic effect incubated for 3 to 6 days by light microscopic analysis
Format: functional, organism-based
Details: not given
Summary of the method: (§1)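 MDCK cells, subconfluent, received influenza A or B virus together with serial compound dilutions. Incubated 3–6 days at 35 °C.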

SMILES | EC50 [µg/mL]
CCCCNC(=S)NNC(=O)c1[nH]c2ccc(F)cc2c1-c1ccccc1 | > 100
C=CCN1C(=O)CS/C1=N\NC(=O)c1[nH]c2ccc(F)cc2c1-c1ccccc1 | > 100

Test system: Felid alphaherpesvirus 1
Experiment: Antiviral activity against Feline herpesvirus infected in cat CRFK cells assessed as reduction in virus-induced cytopathic effect incubated for 3 to 6 days by light microscopic analysis
Format: functional, organism-based
Details: Felid alphaherpesvirus 1, CRFK

SMILES | EC50 [µg/mL]
CCCCNC(=S)NNC(=O)c1[nH]c2ccc(F)cc2c1-c1ccccc1 | > 100
C=CCN1C(=O)CS/C1=N\NC(=O)c1[nH]c2ccc(F)cc2c1-c1ccccc1 | > 100

Test system: Vesicular stomatitis virus
Experiment: Antiviral activity against Vesicular stomatitis virus infected in human HeLa cells assessed as reduction in virus-induced cytopathic effect incubated for 3 to 6 days by light microscopic analysis
Format: functional, organism-based
Details: not given
Summary of the method: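 CPE reduction assay: virus and serial compound dilutions added together to subconfluent HeLa (vesicular stomatitis, Coxsackie B4, respiratory syncytial) or Vero (Coxsackie B4, Sindbis, Punta Toro) cultures. Incubated 3–6 days at 37 °C. Mean ± SEM of three independent tests.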

SMILES | EC50 [µg/mL]
CCCCNC(=S)NNC(=O)c1[nH]c2ccc(F)cc2c1-c1ccccc1 | > 100
C=CCN1C(=O)CS/C1=N\NC(=O)c1[nH]c2ccc(F)cc2c1-c1ccccc1 | > 100

Test system: Coxsackievirus B4
Experiment: Antiviral activity against Human coxsackievirus B4 infected in African green monkey Vero cells assessed as reduction in virus-induced cytopathic effect incubated for 3 to 6 days by light microscopic analysis
Format: functional, organism-based
Details: Enterovirus B
Summary of the method: (§2)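 CPE reduction assay: virus and serial compound dilutions added together to subconfluent HeLa (vesicular stomatitis, Coxsackie B4, respiratory syncytial) or Vero (Coxsackie B4, Sindbis, Punta Toro) cultures. Incubated 3–6 days at 37 °C. […] Mean ± SEM of three independent tests.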

SMILES | EC50 [µg/mL]
CCCCNC(=S)NNC(=O)c1[nH]c2ccc(F)cc2c1-c1ccccc1 | > 100
C=CCN1C(=O)CS/C1=N\NC(=O)c1[nH]c2ccc(F)cc2c1-c1ccccc1 | > 100

Test system: Human alphaherpesvirus 2
Experiment: Antiviral activity against Herpes simplex virus 2 infected in human HEL cells assessed as reduction in virus-induced cytopathic effect incubated for 3 to 6 days by light microscopic analysis
Format: functional, cell-based
Details: Human alphaherpesvirus 2, HEL

SMILES | EC50 [µg/mL]
CCCCNC(=S)NNC(=O)c1[nH]c2ccc(F)cc2c1-c1ccccc1 | > 100
C=CCN1C(=O)CS/C1=N\NC(=O)c1[nH]c2ccc(F)cc2c1-c1ccccc1 | > 100

Test system: Feline coronavirus
Experiment: Antiviral activity against Feline coronavirus infected in cat CRFK cells assessed as reduction in virus-induced cytopathic effect incubated for 3 to 6 days by light microscopic analysis
Format: functional, organism-based
Details: Alphacoronavirus 1, CRFK

SMILES | EC50 [µg/mL]
CCCCNC(=S)NNC(=O)c1[nH]c2ccc(F)cc2c1-c1ccccc1 | > 100
C=CCN1C(=O)CS/C1=N\NC(=O)c1[nH]c2ccc(F)cc2c1-c1ccccc1 | > 100

Test system: MT4
Experiment: Cytotoxicity against human MT4 cells assessed as reduction in cell viability incubated for 3 to 6 days by MTS assay
Format: cell-based
Details: time 3-6 day
Summary of the method: (§3)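 CRFK or MT4 cells were exposed to serial compound dilutions alongside the antiviral assays for 3–6 days at 37 °C.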

SMILES | CC50 [µg/mL]
CCCCNC(=S)NNC(=O)c1[nH]c2ccc(F)cc2c1-c1ccccc1 | 11 (≈ 28.6 µM)
C=CCN1C(=O)CS/C1=N\NC(=O)c1[nH]c2ccc(F)cc2c1-c1ccccc1 | > 125

Test system: Influenza A virus
Experiment: Antiviral activity against influenza A virus infected in dog MDCK cells assessed as reduction in virus-induced cytopathic effect incubated for 3 to 6 days by light microscopic analysis
Format: functional, organism-based
Details: Influenza A virus, MDCK
Summary of the method: as §1

SMILES | EC50 [µg/mL]
CCCCNC(=S)NNC(=O)c1[nH]c2ccc(F)cc2c1-c1ccccc1 | > 100
C=CCN1C(=O)CS/C1=N\NC(=O)c1[nH]c2ccc(F)cc2c1-c1ccccc1 | > 100

Test system: Human immunodeficiency virus 1
Experiment: Antiviral activity against Human immunodeficiency virus 1 infected in human MT4 cells assessed as reduction in virus-induced cytopathic effect incubated for 3 to 6 days by light microscopic analysis
Format: functional, organism-based
Details: Human immunodeficiency virus 1, MT4

SMILES | EC50 [µg/mL]
CCCCNC(=S)NNC(=O)c1[nH]c2ccc(F)cc2c1-c1ccccc1 | > 100
C=CCN1C(=O)CS/C1=N\NC(=O)c1[nH]c2ccc(F)cc2c1-c1ccccc1 | > 100

Test system: Human respirovirus 3
Experiment: Antiviral activity against Human parainfluenza virus 3 infected in African green monkey Vero cells assessed as reduction in virus-induced cytopathic effect incubated for 3 to 6 days by light microscopic analysis
Format: functional, organism-based
Details: Human respirovirus 3, Vero

SMILES | EC50 [µg/mL]
CCCCNC(=S)NNC(=O)c1[nH]c2ccc(F)cc2c1-c1ccccc1 | > 100
C=CCN1C(=O)CS/C1=N\NC(=O)c1[nH]c2ccc(F)cc2c1-c1ccccc1 | > 100

Test system: Coxsackievirus B4
Experiment: Antiviral activity against Human coxsackievirus B4 infected in human HeLa cells assessed as reduction in virus-induced cytopathic effect incubated for 3 to 6 days by light microscopic analysis
Format: functional, organism-based
Details: Enterovirus B
Summary of the method: as §2

SMILES | EC50 [µg/mL]
CCCCNC(=S)NNC(=O)c1[nH]c2ccc(F)cc2c1-c1ccccc1 | > 100
C=CCN1C(=O)CS/C1=N\NC(=O)c1[nH]c2ccc(F)cc2c1-c1ccccc1 | > 100

Test system: Punta Toro virus
Experiment: Antiviral activity against Punta Toro virus infected in African green monkey Vero cells assessed as reduction in virus-induced cytopathic effect incubated for 3 to 6 days by light microscopic analysis
Format: functional, organism-based
Details: not given
Summary of the method: as §2

SMILES | EC50 [µg/mL]
CCCCNC(=S)NNC(=O)c1[nH]c2ccc(F)cc2c1-c1ccccc1 | > 100
C=CCN1C(=O)CS/C1=N\NC(=O)c1[nH]c2ccc(F)cc2c1-c1ccccc1 | > 100

Test system: Vaccinia virus
Experiment: Antiviral activity against Vaccinia virus infected in human HEL cells assessed as reduction in virus-induced cytopathic effect incubated for 3 to 6 days by light microscopic analysis
Format: functional, organism-based
Details: Orthopoxvirus vaccinia

SMILES | EC50 [µg/mL]
CCCCNC(=S)NNC(=O)c1[nH]c2ccc(F)cc2c1-c1ccccc1 | > 100
C=CCN1C(=O)CS/C1=N\NC(=O)c1[nH]c2ccc(F)cc2c1-c1ccccc1 | > 100

Test system: not listed separately
Experiment: Cytotoxicity against African green monkey Vero cells assessed as changes in cell morphology incubated for 3 to 6 days by light microscopy
Format: cell-based
Details: chlorocebus sabaeus, time 3-6 day
Summary of the method: (§4)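 Uninfected subconfluent cells (Vero or HeLa, as named) exposed to serial compound dilutions in parallel with the CPE assays, 37 °C, 3–6 days. Cell morphology examined by light microscopy; MCC = minimal concentration causing microscopically detectable changes in morphology.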

SMILES | MCC [µg/mL]
CCCCNC(=S)NNC(=O)c1[nH]c2ccc(F)cc2c1-c1ccccc1 | 10

Test system: Respiratory syncytial virus
Experiment: Antiviral activity against Respiratory syncytial virus infected in human HeLa cells assessed as reduction in virus-induced cytopathic effect incubated for 3 to 6 days by light microscopic analysis
Format: functional, organism-based
Details: not given
Summary of the method: as §2

SMILES | EC50 [µg/mL]
CCCCNC(=S)NNC(=O)c1[nH]c2ccc(F)cc2c1-c1ccccc1 | > 100
C=CCN1C(=O)CS/C1=N\NC(=O)c1[nH]c2ccc(F)cc2c1-c1ccccc1 | > 100

Test system: Human immunodeficiency virus 2
Experiment: Antiviral activity against Human immunodeficiency virus 2 infected in human MT4 cells assessed as reduction in virus-induced cytopathic effect incubated for 3 to 6 days by light microscopic analysis
Format: functional, organism-based
Details: Human immunodeficiency virus 2, MT4

SMILES | EC50 [µg/mL]
CCCCNC(=S)NNC(=O)c1[nH]c2ccc(F)cc2c1-c1ccccc1 | > 100
C=CCN1C(=O)CS/C1=N\NC(=O)c1[nH]c2ccc(F)cc2c1-c1ccccc1 | > 100

Test system: not listed separately
Experiment: Cytotoxicity against human HEL cells assessed as changes in cell morphology incubated for 3 to 6 days by light microscopy
Format: cell-based
Details: time 3-6 day
Summary of the method: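 Human embryonic lung fibroblasts incubated with serial compound dilutions alongside the antiviral assays, 37 °C, 3–6 days. Morphology inspected by light microscopy; minimal cytotoxic concentration taken as lowest concentration giving minimal morphological change.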

SMILES | MCC [µg/mL]
CCCCNC(=S)NNC(=O)c1[nH]c2ccc(F)cc2c1-c1ccccc1 | > 10
C=CCN1C(=O)CS/C1=N\NC(=O)c1[nH]c2ccc(F)cc2c1-c1ccccc1 | > 100

Test system: Sindbis virus
Experiment: Antiviral activity against Sindbis virus infected in African green monkey Vero cells assessed as reduction in virus-induced cytopathic effect incubated for 3 to 6 days by light microscopic analysis
Format: functional, organism-based
Details: not given
Summary of the method: as §2

SMILES | EC50 [µg/mL]
CCCCNC(=S)NNC(=O)c1[nH]c2ccc(F)cc2c1-c1ccccc1 | > 100
C=CCN1C(=O)CS/C1=N\NC(=O)c1[nH]c2ccc(F)cc2c1-c1ccccc1 | > 100

Test system: Human alphaherpesvirus 1
Experiment: Antiviral activity against Herpes simplex virus 1 infected in human HEL cells assessed as reduction in virus-induced cytopathic effect incubated for 3 to 6 days by light microscopic analysis
Format: functional, cell-based
Details: Human alphaherpesvirus 1, HEL

SMILES | EC50 [µg/mL]
CCCCNC(=S)NNC(=O)c1[nH]c2ccc(F)cc2c1-c1ccccc1 | > 100
C=CCN1C(=O)CS/C1=N\NC(=O)c1[nH]c2ccc(F)cc2c1-c1ccccc1 | > 100

Test system: Mammalian orthoreovirus 1
Experiment: Antiviral activity against Mammalian orthoreovirus 1 infected in African green monkey Vero cells assessed as reduction in virus-induced cytopathic effect incubated for 3 to 6 days by light microscopic analysis
Format: functional, organism-based
Details: Mammalian orthoreovirus 1, Vero

SMILES | EC50 [µg/mL]
CCCCNC(=S)NNC(=O)c1[nH]c2ccc(F)cc2c1-c1ccccc1 | > 100
C=CCN1C(=O)CS/C1=N\NC(=O)c1[nH]c2ccc(F)cc2c1-c1ccccc1 | > 100

Test system: not listed separately
Experiment: Cytotoxicity against cat CRFK cells assessed as reduction in cell viability incubated for 3 to 6 days by MTS assay
Format: cell-based, Felis catus
Details: crfk, time 3-6 day
Summary of the method: as §3

SMILES | CC50 [µg/mL]
CCCCNC(=S)NNC(=O)c1[nH]c2ccc(F)cc2c1-c1ccccc1 | 1.4 (≈ 3.64 µM)
C=CCN1C(=O)CS/C1=N\NC(=O)c1[nH]c2ccc(F)cc2c1-c1ccccc1 | > 100

Test system: not listed separately
Experiment: Cytotoxicity against human HeLa cells assessed as changes in cell morphology incubated for 3 to 6 days by light microscopic analysis
Format: cell-based
Details: time 3-6 day
Summary of the method: as §4

SMILES | MCC [µg/mL]
CCCCNC(=S)NNC(=O)c1[nH]c2ccc(F)cc2c1-c1ccccc1 | 4

Test system: not listed separately
Experiment: Cytotoxicity against dog MDCK cells assessed as changes in cell morphology incubated for 3 to 6 days by light microscopy
Format: cell-based, Canis lupus familiaris
Details: time 3-6 day

SMILES | MCC [µg/mL]
CCCCNC(=S)NNC(=O)c1[nH]c2ccc(F)cc2c1-c1ccccc1 | 10
